Only some compounds are listed: those with a hit (about 0.77% of all), similar ones and a draw of the others.
S1P4 ag: S1P4 receptor agonists, primary screen, cell-based; Sphingosine 1-phosphate receptor 4 (Homo sapiens), O95977; S1P4-expressing cell line, agonist reporter assay; activation, % at 4.98 µM; hit rate 0.35% among 220,000; in the data active means activation above about 11%
Target sequence (O95977 whole entry, looked up): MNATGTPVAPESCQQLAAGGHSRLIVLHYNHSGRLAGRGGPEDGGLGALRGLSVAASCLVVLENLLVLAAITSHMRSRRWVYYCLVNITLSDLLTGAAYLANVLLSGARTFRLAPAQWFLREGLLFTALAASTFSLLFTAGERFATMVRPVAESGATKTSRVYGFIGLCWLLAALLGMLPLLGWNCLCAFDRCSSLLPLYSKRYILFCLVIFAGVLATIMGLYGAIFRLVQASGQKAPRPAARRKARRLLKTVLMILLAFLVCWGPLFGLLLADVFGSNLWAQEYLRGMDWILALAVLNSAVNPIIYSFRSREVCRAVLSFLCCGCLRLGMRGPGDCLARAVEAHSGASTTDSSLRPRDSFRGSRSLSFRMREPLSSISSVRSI
S1P4 antag: S1P4 receptor antagonists, primary screen, cell-based; AID 1510, 2009; S1P4-expressing cells, antagonist mode, reporter read-out; hit rate 0.26% among 220,000; inhibition, % at 4.98 µM; Sphingosine 1-phosphate receptor 4 (Homo sapiens), O95977; in the data active means inhibition above about 29%
Pf gametocyte: late stage P. falciparum gametocyte viability inhibitors, primary screen, ATP luminescence, HTS | P. falciparum stage V gametocytes, 24 h | inhibition, % at 10.9 µM | hit rate 0.065% among 150,000;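 active means inhibition above the mean plus 3 SD of compounds within the control limits, set per campaign, cut at about 38% in these data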
Calb biofilm kill: clotrimazole potentiators killing C. albicans biofilm, primary screen, 4-compound mixtures; C. albicans biofilm persisters + clotrimazole, fluorescence viability; primary screen in compound mixtures of four per well; AID 1242, 2008; inhibition, % at 7.6 µM; hit rate 0.02% among 120,000;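 active means inhibition above 30.3% in the primary screen of four-compound pools, then above 30% when the compound was retested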;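 further: compounds exposed to preformed 24 h biofilms for 48 h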
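Assay system: C. albicans biofilms / Medium: RPMI/MOPS medium, pH 7.0 / Schedule: biofilm formation 24 h, compound exposure 48 h, 37 °C / Measured by: Alamar Blue fluorescence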
S1P3 antag: S1P3 receptor antagonists, primary screen, cell-based; Sphingosine 1-phosphate receptor 3 (Homo sapiens), Q99500; CHO S1P3 NFAT-BLA reporter, FRET fluorescence, antagonist mode; inhibition, % at 4.98 µM; hit rate 0.27% among 170,000; AID 485, 2006;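 active means inhibition above the plate cutoff, the mean inhibition of test wells on that plate plus 3 SD, cut at about 28% in these data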;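 further: cells challenged with S1P at its EC80 of 0.8 µM; blue over green emission ratio from cleaved BLA substrate after 4 h stimulation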
S1P4 ag conf: S1P4 receptor agonists, retest, confirmation, cell-based, high throughput. S1P4 agonist cell-based reporter assay. hit rate 7% among 740. shares compounds with S1P4 ag. activation, % at 4.98 µM; in the data active means activation above about 12%
S1P1 agonist: S1P1 receptor agonists, human, counter-screen for S1P4 agonist project, cell-based | shares compounds with S1P4 ag | S1P1 agonist cell-based assay, activation | activation, % at 4.98 µM | hit rate 4% among 740 | AID 1563, 2009; in the data active means activation above about 21%
Numbers stand for hits; n = inactive; u = inconclusive; x = not tested or not shown.

SMILES	S1P4 ag	S1P4 antag	Pf gametocyte	Calb biofilm kill	S1P3 antag	S1P4 ag conf	S1P1 agonist
CCCCC(=O)Nc1ccc(Cl)cn1	n	n	x	x	n	x	x
COc1ccc(NCC(=O)N/N=C2\CCCC(C)C2)cc1 (stereo not given)	23	n	n	n	n	n	n
N#Cc1ccc(/C=C\c2nccc3c2[nH]c2ccccc23)cc1	13	n	n	n	n	n	n
O=C(CCCN1C(=O)/C(=C/c2ccccc2Cl)SC1=S)NNC(=O)c1ccccc1	18.3	n	n	n	n	n	n
CCOc1cc(N2CCOCC2)c(OCC)cc1NC(=O)c1ccc(C)cc1	155	n	n	n	n	n	n
O=C(Nc1ccc(F)cc1F)NC1CC1	n	n	n	n	n	x	x
Cc1nc2cc(NC(=O)NCc3ccco3)ccc2o1	19.6	n	x	x	n	n	n
Cc1onc(-c2ccccc2)c1C(=O)NCCN1CCOCC1	16.8	n	x	x	n	n	n
OC(CN1C2=NCCN2c2ccccc21)c1ccccc1 (stereo not given)	n	n	n	x	n	x	x
COc1ccc(-c2nc(-c3ccccn3)ncc2S(C)(=O)=O)cc1	n	n	n	n	n	x	x
COc1cc(NC(=S)N2CCN(c3ccccn3)CC2)cc(OC)c1OC	n	n	n	n	n	x	x
Nn1c(SCC(=O)Nc2cccc(F)c2)nnc1C1CCCCC1	18	n	n	x	n	n	n
CCOCCCn1c(=NC(C)=O)c(C#N)cc2c(=O)n3cccc(C)c3nc21	12	n	n	n	n	n	28
O=c1oc2c(CN3CCN(CCO)CC3)c(O)ccc2cc1-c1ccccn1	14	n	n	n	n	n	n
COc1ccc(C(=O)NCc2ccc(C(=O)NCC(OC)OC)cc2)cc1OC	n	n	n	n	n	x	x
COc1cc(CNCCO)ccc1OCCc1ccccc1	x	x	n	x	x	x	x
CCC1CCCCN1C(=S)Nc1ccc(OC(F)F)cc1 (stereo not given)	12.5	n	x	n	n	n	n
CN(C)c1ccc(N2C(=O)CC(Sc3ccccc3C(=O)O)C2=O)cc1 (stereo not given)	11	n	n	n	n	n	n
Cc1nnc(-c2ccc(Oc3ccc(Br)cc3)c([N+](=O)[O-])c2)o1	n	n	n	n	n	x	x
Cc1cc(Oc2ccc(-c3nnc(-c4ccccc4)o3)cc2[N+](=O)[O-])ccc1Cl	14	n	x	n	n	n	n
C=CCNC(=S)NNC(=O)c1cc(C)nc2ccccc12	n	n	n	n	n	x	x
O=C(O)c1ccc(N/N=C/c2ccc(-c3ccc(Cl)cc3Cl)o2)cc1	15.9	n	n	n	n	n	26.3
COc1ccc2cc(/C=N/NC(=O)c3ccc(CN(c4cccc(Cl)c4Cl)S(C)(=O)=O)cc3)c(Cl)nc2c1	42.6	n	n	n	n	n	n
COc1ccc(-c2nnc(SCc3nnc(-c4cccs4)o3)n2CC2CCCO2)cc1 (stereo not given)	57.1	n	x	n	n	n	n
CCOC(=O)c1sc(NC(=S)NC(=O)c2ccco2)nc1C	34	n	n	n	n	n	n
SMILES	S1P4 ag	S1P4 antag	Pf gametocyte	Calb biofilm kill	S1P3 antag	S1P4 ag conf	S1P1 agonist
O=C(Nc1ccc2cn[nH]c2c1)c1c(Cl)cccc1Cl	n	n	x	n	n	x	x
COc1ccc(C2=NOC(C(=O)NC(C)(C)C)C2)cc1 (stereo not given)	23.4	n	x	x	n	n	n
CN(C)/C=C(/C(=O)c1ccccc1)n1cncn1	n	n	n	n	n	x	x
Cc1cccc(OCC(=O)Nc2ncn[nH]2)c1C	24	n	n	n	n	n	n
O=C(NCCN1CCOCC1)c1ccc(-c2ccccc2)cc1	n	n	x	x	n	x	x
O=C(O)c1ccc(N/N=C/c2ccc(-c3cccc(Cl)c3)o2)cc1	13.3	n	n	n	n	n	n
COc1ccc(NC(=O)C(Cl)=C(Cl)Cl)cn1	n	n	n	n	n	x	x
O=C(Nc1ccnc(-c2cccnc2)n1)c1ccc(Cl)c(Cl)c1	26.9	n	x	x	x	n	n
O=C(Nc1ccc(N2CCOCC2)cc1)Nc1ccc(Cl)c(Cl)c1	n	n	x	x	x	x	x
Cc1ccnn1Cc1cc(C(=O)O)c2ccccc2n1	n	n	n	n	n	x	x
Cc1cccc(C(=O)NC(=S)Nc2c(C)n(C)n(-c3ccccc3)c2=O)c1	x	x	n	x	x	x	x
Cc1c(C)c2cc(Cl)c(O)c(CN3CCN(C)CC3)c2oc1=O	15	n	n	x	x	n	n
CCc1nc2ccccc2c(C(=O)Nc2ccc(F)cc2)c1C	x	x	n	x	x	x	x
CC(C)(C)OC(=O)CNC(=O)c1[nH]cnc1C(=O)NCCCCCNC(=O)OC(C)(C)C	x	x	n	x	x	x	x
COc1cc(C2NC(=S)NC(C)=C2C(=O)Nc2cc(C)cc(C)c2)ccc1O (stereo not given)	33	n	n	n	n	n	n
CCCN(CCC)C(=O)CC(c1ccccc1)c1cc(C)ccc1O (stereo not given)	51	n	x	x	x	n	n
COC(=O)COc1cccc(NC(=O)C(c2ccccc2)c2ccccc2)c1	x	x	n	x	x	x	x
Cc1cc(C)n(-c2ccc(C(=O)Nc3sccc3C(N)=O)cc2)n1	12	n	n	x	n	21	n
CCCCCC(=O)Nc1ccc(Cl)cn1	15	n	n	x	n	n	n
CC(C)(C)OC(=O)N[C@@H](Cc1ccccc1)c1nnc(SCC(=O)O)o1	n	n	x	x	n	x	x
CCOC(=O)C1CCN(c2cc(C)nc3cc(-c4cccc(F)c4)nn23)CC1	13	n	n	x	n	n	n
CO/N=C\CC(=O)Nc1ccc(Oc2ccccc2)cc1	n	n	n	n	n	x	x
COc1ccc(NC(=S)N2CCN(c3ccccn3)CC2)cc1OC	28	n	n	n	n	n	n
COc1cccc(Nc2nc(-c3sc(NC(=O)c4ccco4)nc3C)cs2)c1	28.6	n	n	x	x	n	n
O=C(/C=C/c1cc[n+](CC(=O)c2ccc3cccc4c3c2CC4)cc1)c1ccc2cccc3c2c1CC3	n	n	x	u	n	x	x
SMILES	S1P4 ag	S1P4 antag	Pf gametocyte	Calb biofilm kill	S1P3 antag	S1P4 ag conf	S1P1 agonist
C#CC(=O)N(c1ccc(OC)c(OC)c1)C(C(=O)NC1CCCC1)c1cccs1 (stereo not given)	n	n	x	x	x	x	x
CC(=O)c1sc(NC(=O)C=C(C)C)nc1C	n	n	n	x	n	x	x
COc1cc(OC)cc(-c2c(C#Cc3ccsc3)c3cc(-c4cccc5[nH]cc(C=O)c45)ccc3n2C)c1	x	x	n	x	x	x	x
O=C(CCC1CCCCC1)NCc1ccc(F)cc1	n	n	n	n	n	x	x
COc1ccc(C(=O)NCCCCNC(=O)c2ccc(OC)c(OC)c2)cc1OC	x	x	n	x	x	x	x
COc1cccc(CNC(=O)CSc2ccc(-c3ccncc3)nn2)c1	n	n	x	n	n	x	x
Cn1c(NC(=O)CC(C)(C)C)cc(=O)n(C)c1=O	46	n	x	x	n	n	n
CCOc1cc(S(=O)(=O)NCCc2ccc(OC)c(OC)c2)c(OCC)cc1-n1cnnn1	73	n	x	x	x	n	n
CCOc1ccccc1NC(=S)N1CCC(c2nc3ccccc3o2)CC1	n	n	n	n	n	x	x

Assay outcomes from PubChem BioAssay.
